“And” between values parts separate entries of the source, which are not always exact repeats. Equal values may be shown once. Read-outs that look alike come from different tables or passages of the source.
How the values were obtained:
LmGMPR [1] = biological target: T1, LmGMPR (Leishmania major, UniProt Q4QEB3); assay: Steady-state kinetic analysis of LmGMPR; assay type: biochemical, L. major; details: for Increase in NADPH Km value: saturating concentrations of GMP
T1 sequence (Q4QEB3 1-492): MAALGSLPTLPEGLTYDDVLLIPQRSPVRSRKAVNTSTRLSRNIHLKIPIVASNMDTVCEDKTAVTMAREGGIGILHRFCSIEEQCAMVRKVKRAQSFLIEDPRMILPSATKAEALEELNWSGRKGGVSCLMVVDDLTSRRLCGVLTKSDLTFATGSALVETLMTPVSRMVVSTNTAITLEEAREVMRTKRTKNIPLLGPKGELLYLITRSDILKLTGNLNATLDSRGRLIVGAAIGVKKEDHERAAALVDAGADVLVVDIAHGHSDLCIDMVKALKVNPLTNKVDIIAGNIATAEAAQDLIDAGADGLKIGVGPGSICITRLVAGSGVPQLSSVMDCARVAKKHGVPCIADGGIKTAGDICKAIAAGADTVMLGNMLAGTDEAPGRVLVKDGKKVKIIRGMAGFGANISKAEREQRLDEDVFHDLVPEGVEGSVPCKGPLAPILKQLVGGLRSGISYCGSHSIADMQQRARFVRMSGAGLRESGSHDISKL

[2] = biological target: eukaryotic IMPDH enzymes, including human and Leishmania; details: literature values; cited from earlier work
Leishmania = Leishmania growth in media with defined purine source in presence of MPA; assay type: cell-based; details: media supplemented with either guanine or xanthine (Fig. S2)
LdIMPDH [3] = biological target: T2, LdIMPDH (Leishmania donovani, UniProt P21620); assay: Rate zonal centrifugation, quaternary structure of LdIMPDH; design: species or system L. donovani; details: saturating nucleotide, glycerol gradient
[4] = biological target: LdIMPDH CBS domain (His6-impdh112-223) (Leishmania donovani, UniProt P21620); assay: Intrinsic fluorescence binding to LdIMPDH CBS domain; design: species or system L. donovani
LmGMPR [5] = biological target: T1, LmGMPR; assay: Rate zonal centrifugation, quaternary structure of LmGMPR; design: species or system L. major; details: saturating (1.0 mM) nucleotide, 5–40% glycerol gradient
Outline: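 Recombinant LmGMPR expressed in GMPR-deficient E. coli and purified by ammonium sulfate fractionation and Cibacron blue chromatography. Spun at 34,000 rpm for 16 h at 4 °C; 50 μg bovine hemoglobin as internal standard.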

[6] = biological target: LmGMPR CBS domain (His6-gmpr92-222) (Leishmania major, UniProt Q4QEB3); assay: Intrinsic fluorescence binding to LmGMPR CBS domain; design: species or system L. major
LdIMPDH [7] = biological target: T2, LdIMPDH; assay: biochemical; assay type: binding
LmGMPR [8] = biological target: T1, LmGMPR; assay: Fluorescence titration of nucleotide binding to full length LmGMPR; design: species or system L. major
LdIMPDH [9] = biological target: T2, LdIMPDH; details: read-out: inhibition constant (Ki); ref Dobie et al., 2007; cited from earlier work
[10] = biological target: Leishmania major guanosine 5'-monophosphate reductase (Leishmania major); assay: rate zonal centrifugation on a glycerol gradient
[11] = biological target: the molecule itself; assay: rate zonal centrifugation on a glycerol gradient
[12] = biological target: the molecule itself; assay: rate zonal centrifugation on a glycerol gradient; remark: listed apart in the source
[13] = 20 μM LdIMPDH, single phase binding isotherm
[14] = read-out: Kd1, 26 μM LmGMPR, no NADPH, fluorescence at 335 nm

Molecule: [Mg+2] [Mg^2+]
- Effect on LmGMPR enzymatic activity (LmGMPR [1]; added to the reaction buffer): no significant affect on enzymatic activity

Molecule: COc1c(C)c2c(c(O)c1C/C=C(\C)CCC(=O)O)C(=O)OC2 [MPA, mycophenolic acid]
- Ki [2]: 0.004 to 0.02 µM
- Effect on parasite growth (Leishmania): refractory to MPA
- Ki (LmGMPR [1]): ~20 µM
- Mode of inhibition of LmGMPR (LmGMPR [1]): competitive inhibitor of NADPH

Molecule: Nc1ncnc2c1ncn2[C@@H]1O[C@H](COP(=O)(O)O)[C@@H](O)[C@H]1O [AMP]
- Quaternary structure of LdIMPDH (LdIMPDH [3]): tetrameric structure

Molecule: Nc1ncnc2c1ncn2[C@@H]1O[C@H](COP(=O)(O)OP(=O)(O)OP(=O)(O)O)[C@@H](O)[C@H]1O [ATP]
- Kd ([4]; intrinsic fluorescence changes): 148 ± 19 µM
- Quaternary structure of LmGMPR (LmGMPR [5]): monomeric and dimeric forms
- Binding saturation ([6]; up to 3.0 mM): saturation binding was not attained
- Kd (LdIMPDH [7]; [13]): 130 ± 11 µM
- Quaternary structure of LdIMPDH (LdIMPDH [3]): tetrameric structure
- Kd (LmGMPR [8]; [14]): 87 ± 24 µM
- Decrease in Vmax value (LmGMPR [1]; 1.0 mM ATP): ~ 4 fold
- Increase in GMP Ks (Km) value (LmGMPR [1]; 1.0 mM ATP): 10 fold and ~ 10 fold
- Increase in NADPH Km value (LmGMPR [1]): ~ 2 fold

Molecule: Nc1nc2c(ncn2[C@@H]2O[C@H](COP(=O)(O)O)[C@@H](O)[C@H]2O)c(=O)[nH]1 [GMP, guanosine 5′-monophosphate]
- Quaternary structure of LmGMPR (LmGMPR [5]): stabilized the formation of the LmGMPR tetramer
- Kd [6]: 333 ± 27 µM
- Kd (LdIMPDH [7]): 66 ± 7 µM
- Quaternary structure of LdIMPDH (LdIMPDH [3]): tetrameric structure
- Ki (LdIMPDH [9]): ~200 µM
- Kd (LmGMPR [8]): 20 ± 2 µM

Molecule: Leishmania major guanosine 5'-monophosphate reductase (enzyme)
- stoichiometry N [10]: 2

Molecule: Nc1nc2c(ncn2[C@@H]2O[C@H](COP(=O)(O)OP(=O)(O)OP(=O)(O)O)[C@@H](O)[C@H]2O)c(=O)[nH]1 [GTP]
- Quaternary structure of LmGMPR (LmGMPR [5]): stabilized the formation of the LmGMPR tetramer
- Kd ([6]; single phase binding isotherm, 35 μM His6-gmpr92-222): 188 ± 19 µM
- Kd (LdIMPDH [7]; [13]): 67 ± 5 µM
- Kd (LmGMPR [8]; [14]): 16 ± 1 µM
- Decrease in GMP Ks value (LmGMPR [1]; 10 μM GTP): ~ 3 fold
- Increase in Vmax value (LmGMPR [1]; 10 μM GTP): ~ 8 fold
- Increase in NADPH Km value (LmGMPR [1]): ~ 2 fold
- Utilization as substrate by LmGMPR (LmGMPR [1]; steady state kinetic analysis): not utilized as a substrate

Molecule: O=c1[nH]cnc2nc[nH]c12 [hypoxanthine]
- Binding to LdIMPDH CBS domain [4]: no saturable binding
- Binding to LdIMPDH (LdIMPDH [7]; concentration of 2.0 mM): no significant binding

Molecule: NC(=O)C1=CN([C@@H]2O[C@H](COP(=O)(O)OP(=O)(O)OC[C@H]3O[C@@H](n4cnc5c(N)ncnc54)[C@H](O)[C@@H]3O)[C@@H](O)[C@H]2O)C=CC1 [NADH]
- Use as hydride donor for reductive deamination of GMP (LmGMPR [1]; NADH up to 5.0 mM): failed to induce the reductive deamination of GMP

Molecule: NC(=O)C1=CN([C@@H]2O[C@H](COP(=O)(O)OP(=O)(O)OC[C@H]3O[C@@H](n4cnc5c(N)ncnc54)[C@H](OP(=O)(O)O)[C@@H]3O)[C@@H](O)[C@H]2O)C=CC1 [NADPH]
- Kd (LmGMPR [8]; absence of GMP, shift of NADPH emission λmax, excitation 340 nm, equation 3): 27 ± 4 µM

B1: Leishmania donovani inosine 5'-monophosphate dehydrogenase (enzyme, UniProt P21620 1-514, looked up)
chain: MATNNANYRIKTIKDGCTAEELFRGDGLTYNDFIILPGFIDFGAADVNISGQFTKRIRLHIPIVSSPMDTITENEMAKTMALMGGVGVLHNNCTVERQVEMVKSVKAYRNGFISKPKSVPPNTPISNIIRIKEEKGISGILVTENGDPHGKLLGIVCTKDIDYVKNKDTPVSAVMTRREKMTVERAPIQLEEAMDVLNRSRYGYLPIVNENDEVVNLCSRRDAVRARDYPHSTLDKSGRLICAAATSTRPEDKRRVAALADVGVDVLVLDSSQGNTIYQIAFIKWVKSTYPHLEVVAGNVVTQDQAKNLIDAGADGIRIGMGSGSICITQEVLACGRPQGTAVYKVAQYCASRGVPCTADGGLRQVGDICKALAIGANCAMLGGMLSGTTETPGEYFFKGGVRLKVYRGMGSLEAMSQGKESGKRYLSENEAVQVAQGVSGNVVDKGSAAKLIAYVSKGLQQSAQDIGEISFDAIREKMYAGQVLFSRRSPTAQGEGGVHSLHSYEKKLFAAKM
- stoichiometry N [11]: 4
- stoichiometry N [12]: 2

From paper PMC4879609 (Molecular microbiology, 2016)
